# High-throughput results (PubChem BioAssay)
# CHRM4 antagonist: CHRM4 antagonism in calcium assay; P08173; 0.73% of 360,000 active; CHO-hM4 cells, ACh EC80, Fluo-8 calcium fluorescence; inhibition, % at 3 µM;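 active means inhibition above its plate's cutoff, the mean inhibition of sample wells plus 3 SD, cut at about 27% in these data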
# M4 PAM: positive allosteric modulators of human muscarinic M4 receptor | P08173 | CHO-K1 hM4/Gqi5, Fluo-8 calcium fluorescence, ACh EC20; 0% = ACh EC20, 100% = maximal ACh | activation, % at 3 µM | 0.4% of 360,000 active;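 active means activation above its plate's cutoff, the mean activation of sample wells plus 3 SD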
# M5 antag: CHRM5 antagonism in calcium assay. P08912. CHO-hM5 cells, Fluo-8 calcium fluorescence, ACh EC80. inhibition, % at 3 µM. 0.59% of 360,000 active;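 active means inhibition above a per-plate cutoff, the mean of that plate's test compounds plus 3 SD, cut at about 27% in these data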
# CHRM4 agonist: CHRM4 agonism in calcium assay. 0.14% of 360,000 active. activation, % at 3 µM. CHO-K1 hM4/Gqi5, Fluo-8 calcium fluorescence; vehicle 0%, full acetylcholine response 100%. P08173. AID 624127;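 active means activation above the run mean over all test wells plus 3 SD, cut at about 32% in these data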;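 further: peak over basal fluorescence ratio per well then scaled between controls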
# CHRM5 agonist: agonists of human muscarinic M5 receptor (CHRM5) | P08912 | CHO-K1 hM5 cells, Fluo-8 calcium fluorescence; 0% DMSO wells, 100% maximal acetylcholine response | activation, % at 3 µM | 0.19% of 360,000 active;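 active means activation above the run's mean over test compounds plus 3 SD, cut at about 23% in these data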;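 further: signal is peak over basal fluorescence ratio across the kinetic read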
# M5 PAM: CHRM5 positive allosteric modulation; P08912; CHO-K1 hM5, Fluo-8 calcium, ACh EC20 PAM; 0% = ACh EC20, 100% = ACh EC100; activation, % at 3 µM; 0.3% of 360,000 active; AID 624038;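 active means activation above the run cutoff, the mean activation of all test compounds plus 3 SD, cut at about 18% in these data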
#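 system = human M5 receptor in CHO-K1 cells | compound = one concentration, 3 µM final (nominal) | schedule = Post-acetylcholine fluorescence recording 140 s | signal = Fluo-8 calcium dye fluorescence, kinetic read | benchmarks = low control EC20 acetylcholine (0%), high control EC100 acetylcholine (100%) | repeats = singlicate, one well per test compound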
# Hits are given with their value; n = inactive. An excerpt weighted towards active compounds, which were near 1.8% of everything screened.
SMILES,CHRM4 antagonist,M4 PAM,M5 antag,CHRM4 agonist,CHRM5 agonist,M5 PAM
C=CCn1c(SCC(=O)NCCc2ccccc2)nnc1C1CC1,n,n,n,n,n,n
CCc1nn(CCCC(=O)N2CCN(c3cccc(C)c3C)CC2)c(=O)c2cc3occc3n12,n,n,n,n,n,n
CCOC(=O)[C@]12CCCC=C1N(Cc1ccc(Cl)cc1Cl)C(=O)[C@H](CC(=O)N1CCN(C(=O)C3CC3)CC1)C2,n,n,n,n,n,n
O=C(CCc1ccncc1)NC1CCCc2c1cnn2-c1ccc(F)cc1F (centres undefined),n,n,n,n,n,n
Cc1cc(=O)oc2c(C)c(OCC(=O)NCCCN3CCOCC3)ccc12,n,n,n,n,n,n
O=C(CN1CCOCC1)NNC(=S)Nc1ccccc1,n,n,n,n,n,29.4
O=C(NCc1ccccc1)c1cc(C2CCCCN2C(=O)c2ccc3c(c2)CCO3)on1 (centres undefined),n,n,n,n,n,n
CSc1ncccc1C(=O)NCCc1ccc(S(N)(=O)=O)cc1,n,n,n,n,n,n
Cc1ccccc1C(=O)NN1C(=O)CSC1=S,n,n,n,n,n,n
O=C1c2ccccc2C(=O)N1Cc1ccco1,n,n,n,n,n,n
COc1ccc2[nH]c(=O)c(CN(Cc3cccs3)S(=O)(=O)c3c(C)ccc4nsnc34)cc2c1,32,n,n,n,n,n
CSC(=S)N/N=C/c1ccc(Br)cc1,n,23,n,n,n,n
CC(C)c1ccc(C2(C)NC(=O)N(CC(=O)N3CCN(C(=O)c4cccs4)CC3)C2=O)cc1 (centres undefined),n,n,n,n,n,n
O=C(O)C1c2ccccc2C(=O)N(Cc2ccc(F)cc2)C1c1ccncc1 (centres undefined),n,n,n,n,n,27
COc1cccc(N2CCN(CC(=O)Nc3ccccc3C(=O)NCCc3ccccc3)CC2)c1,n,n,28.3,n,n,n
COc1ccc(N2CCN(C(c3ccc4ncccc4c3)c3nnnn3C(C)C)CC2)cc1 (centres undefined),n,n,n,n,n,n
CCOC(=O)c1cnc2c(ccc3ccccc32)c1NCCN(C)C,n,n,n,n,n,n
CCCc1cc(=O)[nH]c(SCC(=O)NC2(C#N)CCCCC2)n1,n,22.8,n,n,n,n
COc1ccc(/C=C/CN2CCC(Oc3ccc(C(=O)N4CCCCC4)cc3)CC2)cc1,31.0,n,34.7,n,n,n
COc1ccccc1OCCNc1ccc(S(=O)(=O)N2CCCC2)cn1,n,n,n,n,n,n
O=C(CC(NC(=O)OCc1ccccc1)C(=O)O)OCc1ccccc1 (centres undefined),n,n,n,n,n,n
CC(C)CC(=O)Nc1cccc(C(=O)Nc2ccccc2C(=O)O)c1,n,30.5,n,n,n,n
CN(C(=O)CSc1nccc(=O)[nH]1)C1CCCCC1,n,22,n,n,n,n
COc1cc(/C=C/C(=O)O)cc(S(=O)(=O)NCc2ccco2)c1OC,n,n,n,n,n,n
CCCC(=O)N1CCN(c2nc3ccc(CC)cc3s2)CC1,n,n,n,n,n,n
Cc1cccc(N2CCN(C(=O)Cn3nc(C)n4cccc4c3=O)CC2C)c1 (centres undefined),n,n,n,n,n,n
COc1ccc(OC)c(NC(=O)CSc2nnc3ccc(-c4ccncc4)nn23)c1,n,n,n,n,n,n
O=[N+]([O-])c1ccccc1N/N=C/c1c[nH]c2ccccc12,n,n,n,n,n,n
Cc1ccc(C(=O)C2CCN(C(=S)NCCCOC(C)C)CC2)cc1,n,n,n,n,n,23
Fc1ccc(-n2c(-c3cc(C4CC4)[nH]n3)n[nH]c2=S)cc1Cl,n,n,n,n,n,19
